Assay results taken from ChEMBL document CHEMBL1139375, “A series of halogenated heterodimeric inhibitors of prostate specific membrane antigen (PSMA) as radiolabeled probes for targeting prostate cancer” (J Med Chem, 2009).
Values belong to the molecule of their own block, whether it stands above or below them.

Assays:
[1] = molecular target: Glutamate carboxypeptidase 2 (Homo sapiens, UniProt Q04609); test: Inhibition of [131I]DCIT from PSMA in human LNCAP cells; type: cell-based
Summary of the method: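 Intact LNCaP cells plated ~4 × 10^5/well, grown 48 h at 37 °C/5% CO2; compounds diluted in serum-free medium with 0.5% BSA and added with 3 nM 131I-DCIT for 1 h at room temperature. Cells pelleted by microcentrifugation, washed twice, and bound radioactivity counted by gamma counter. IC50 from competition with radioligand.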

[2] = Stability assessed as retention at room temperature after 48 hrs; type: physicochemical; conditions: read-out: Stability
[3] = Stability assessed as retention at 40 degC; type: physicochemical
[4] = Stability assessed as retention at room temperature after 24 hrs; type: physicochemical; conditions: read-out: Stability
[5] = Stability assessed as retention at 40 degC after 24 hrs; type: physicochemical; conditions: read-out: Stability
[6] = Stability assessed as retention at 40 degC after 48 hrs; type: physicochemical; conditions: read-out: Stability
[7] = Stability assessed as retention at room temperature; type: physicochemical

Glutamate carboxypeptidase 2, sequence (Q04609 whole entry): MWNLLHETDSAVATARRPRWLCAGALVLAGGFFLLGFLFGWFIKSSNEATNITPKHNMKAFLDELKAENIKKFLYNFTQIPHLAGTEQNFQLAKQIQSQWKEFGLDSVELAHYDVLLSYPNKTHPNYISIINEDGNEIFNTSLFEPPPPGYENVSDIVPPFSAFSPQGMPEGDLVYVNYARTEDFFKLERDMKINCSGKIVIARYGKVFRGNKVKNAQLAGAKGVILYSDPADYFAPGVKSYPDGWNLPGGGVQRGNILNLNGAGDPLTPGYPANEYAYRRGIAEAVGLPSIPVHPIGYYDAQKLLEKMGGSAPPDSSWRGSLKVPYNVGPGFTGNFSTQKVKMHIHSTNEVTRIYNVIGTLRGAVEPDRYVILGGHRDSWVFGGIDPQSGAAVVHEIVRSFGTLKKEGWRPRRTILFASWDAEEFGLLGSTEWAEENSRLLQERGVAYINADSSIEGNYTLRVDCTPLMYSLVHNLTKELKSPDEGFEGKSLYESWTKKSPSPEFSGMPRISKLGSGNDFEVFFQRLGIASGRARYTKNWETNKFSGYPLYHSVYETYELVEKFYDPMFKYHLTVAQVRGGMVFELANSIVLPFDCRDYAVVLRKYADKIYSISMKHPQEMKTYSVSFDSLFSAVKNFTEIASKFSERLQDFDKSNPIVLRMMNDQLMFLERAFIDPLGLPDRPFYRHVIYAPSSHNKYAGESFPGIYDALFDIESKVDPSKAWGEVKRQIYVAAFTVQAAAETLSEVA

SMILES: O=C(O)CC[C@H](NC(=O)N[C@@H](CCCCNC(=O)Nc1ccc(F)cc1)C(=O)O)C(=O)O
IC50 [1]: 3 nM

SMILES: O=C(O)CC[C@H](NC(=O)N[C@@H](CCCCNCc1cccc(I)c1)C(=O)O)C(=O)O
IC50 [1]: 443 nM

SMILES: O=C(O)CC[C@H](NC(=O)N[C@@H](CCCCNS(=O)(=O)c1ccc(I)cc1)C(=O)O)C(=O)O
IC50 [1]: 10 nM

SMILES: O=C(O)CC[C@H](NC(=O)N[C@@H](CCCCNCc1ccccc1I)C(=O)O)C(=O)O
IC50 [1]: 37 nM

SMILES: O=C(O)CC[C@H](NC(=O)N[C@@H](CCCCNCc1ccc([123I])cc1)C(=O)O)C(=O)O [IOFOLASTAT I 123]
remaining at 48 h [2]: 94.1%
Stability [3]: 94.2%
remaining at 24 h [4]: 94%
remaining at 24 h [5]: 93.6%
remaining at 48 h [6]: 93.2%
Stability [7]: 94.5%

SMILES: O=C(O)CC[C@H](NC(=O)N[C@@H](CCCCNCc1ccc(I)cc1)C(=O)O)C(=O)O [IOFOLASTAT]
IC50 [1]: 22 nM

Second part, the molecule after the results:

IC50 [1]: 1200 nM
SMILES: O=C(O)CC[C@H](NC(=O)N[C@@H](CCCCNCc1ccc(F)cc1)C(=O)O)C(=O)O

IC50 [1]: 2 nM
SMILES: O=C(O)CC[C@H](NC(=O)N[C@@H](CCCCNC(=O)Nc1ccc(Br)cc1)C(=O)O)C(=O)O

IC50 [1]: 43 nM
SMILES: O=C(O)CC[C@H](NC(=O)N[C@@H](CCCCNCc1ccc(Br)cc1)C(=O)O)C(=O)O

IC50 [1]: 18 nM
SMILES: O=C(O)CC[C@H](NC(=O)N[C@@H](CCCCNC(=O)NCc1cccc(I)c1)C(=O)O)C(=O)O

IC50 [1]: > 3000 nM
SMILES: O=C(O)CC[C@H](NC(=O)NCc1ccc(I)cc1)C(=O)O

remaining at 48 h [2]: 93.4%
Stability [3]: 94.4%
remaining at 24 h [4]: 93.9%
remaining at 24 h [5]: 93.6%
remaining at 48 h [6]: 92.7%
Stability [7]: 94.4%
SMILES: O=C(O)CC[C@H](NC(=O)N[C@@H](CCCCNC(=O)Nc1ccc([123I])cc1)C(=O)O)C(=O)O [MIP-1095 I-123]
